Laboratory results as given in ChEMBL document CHEMBL1137654, “Activity of an antimicrobial peptide mimetic against planktonic and biofilm cultures of oral pathogens” (2007).
Calls of active or inactive are those of the source.

Experiments:
[1] = tested on: Streptococcus mutans; assay: Antibacterial activity against Streptococcus mutans ATCC 33402 biofilms assessed as log reduction of viable bacteria at 500 ug/ml; type: functional, organism-based
In short: (§1)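 1 × 10⁵ CFU grown 2 days in BHI + 1% sucrose, then compound added for 24 h. Biofilms washed with PBS, disrupted by sonication (30 s) in 2 ml PBS, serially diluted and plated on mitis agar for viable counts.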

[2] = tested on: Streptococcus mutans; assay: Antibacterial activity against Streptococcus mutans ATCC 33402 biofilms assessed as log reduction of viable bacteria at 50 ug/ml; type: functional; in short: as §1
[3] = tested on: Streptococcus mutans; assay: Antibacterial activity against Streptococcus mutans isolate N32 after 24 to 48 hrs; type: functional
In short: (§2)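 MBC: wells at the MIC plus one dilution above and below plated on agar; after 24 to 48 h growth, MBC = lowest concentration giving no visible growth on the agar surface.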

[4] = tested on: Actinomyces viscosus; assay: Antibacterial activity against Actinomyces viscosus after 24 to 48 hrs; type: functional; in short: as §2
[5] = tested on: Pichia kudriavzevii; assay: Antifungal activity against Candida krusei ATCC 6258 after 24 hrs by broth microdilution assay; type: functional; conditions: ATCC 6258, 24 h
In short: (§3)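 CLSI M27-A2 broth microdilution. Colonies from 24-h YPD agar culture suspended in 0.85% saline, set to 0.5 McFarland (OD 530 nm). Final inoculum 0.5–2.5 × 10³ CFU/ml in RPMI 1640 + 0.165 M MOPS pH 7.0. DMSO stock diluted to final 0.016–16 μg/ml. 35°C, visual read at 24 h against the drug-free well. Duplicate.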

[6] = tested on: RAW264.7; assay: Inhibition of Pseudomonas aeruginosa LPS-induced TNFalpha production in mouse RAW264.7 cells at 9.5 nM after 6 hrs by ELISA; type: functional, cell-based
In short: (§4)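 RAW 264.7 macrophages plated overnight at 1 × 10⁶ cells/well, then stimulated with 100 ng/ml LPS together with test agent for 6 h at 37°C. TNF-α in the medium measured by mouse TNF-α ELISA. Triplicate; SE; t test.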

[7] = tested on: Streptococcus mutans; assay: Antibacterial activity against Streptococcus mutans ATCC 33402 in presence of 30 nM single stranded DNA; type: functional, organism-based
[8] = tested on: Nucleic Acid; assay: Binding affinity to single stranded GC-rich oligonucleotide assessed as retardation of oligonucleotide movement by agarose gel electrophoresis; type: nucleic-acid assay
[9] = tested on: Aggregatibacter actinomycetemcomitans; assay: Antibacterial activity against Actinobacillus actinomycetemcommitans CU1000 after 24 to 48 hrs; type: functional; in short: as §2
[10] = tested on: Candida albicans; assay: Antifungal activity against Candida albicans 44 after 24 hrs by broth microdilution assay; type: functional; conditions: Candida albicans, 44, 24 h; in short: as §3
[11] = tested on: Candida tropicalis; assay: Antifungal activity against Candida tropicalis ATCC 750 after 24 hrs by broth microdilution assay; type: functional; conditions: ATCC 750, 24 h; in short: as §3
[12] = tested on: Streptococcus mutans; assay: Antibacterial activity against Streptococcus mutans ATCC 33402 after 24 to 48 hrs; type: functional; in short: as §2
[13] = tested on: Nucleic Acid; assay: Binding affinity to double stranded DNA retardation of oligonucleotide movement by agarose gel electrophoresis; type: nucleic-acid assay
[14] = tested on: Nakaseomyces glabratus; assay: Antifungal activity against Candida glabrata ATCC 90030 after 24 hrs by broth microdilution assay; type: functional; conditions: ATCC 90030, 24 h; in short: as §3
[15] = tested on: Streptococcus mutans; assay: Antibacterial activity against Streptococcus mutans ATCC 33402 after 18 to 24 hrs; type: functional
In short: (§5)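 Exponential-phase overnight culture in the organism's growth medium, adjusted to 4.5 × 10⁵ CFU/ml and added to serial compound dilutions in 96-well plates; 37°C for 18 to 24 h in a humidified container. MIC = lowest concentration preventing visible turbidity. Triplicate.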

[16] = tested on: Candida parapsilosis; assay: Antifungal activity against Candida parapsilosis ATCC 22019 after 24 hrs by broth microdilution assay; type: functional; conditions: Lodderomyces parapsilosis, ATCC 22019, 24 h; in short: as §3
[17] = tested on: Streptococcus mutans; assay: Antibacterial activity against Streptococcus mutans ATCC 33402 assessed as log cell killing at 10 times MIC within 1 minute by time kill study; type: functional
[18] = tested on: Streptococcus mutans; assay: Antibacterial activity against Streptococcus mutans ATCC 33402 in presence of 10% human saliva; type: functional
[19] = tested on: Streptococcus mutans; assay: Antibacterial activity against Streptococcus mutans isolate N32 after 18 to 24 hrs; type: functional; in short: as §5
[20] = tested on: Streptococcus mutans; assay: Antibacterial activity against Streptococcus mutans ATCC 33402 biofilms assessed as inhibition of adherent biomass growth at >2.5 ug/ml in presence of 1% sucrose by crystal violet staining; type: functional, organism-based
In short: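 1 × 10⁵ CFU seeded in 96-well plates in BHI + 1% sucrose to form a biofilm, then exposed to increasing concentrations. After PBS washes to remove planktonic cells, methanol fixation and crystal violet staining, absorbance read at 595 nm. Reported as change from day-2 cultures before compound addition. Triplicate; SD.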

[21] = tested on: Streptococcus mutans; assay: Antibacterial activity against Streptococcus mutans ATCC 33402 assessed as log cell killing at MIC after 1 hr by time kill study; type: functional, organism-based
[22] = tested on: Actinomyces viscosus; assay: Antibacterial activity against Actinomyces viscosus after 18 to 24 hrs; type: functional; in short: as §5
[23] = tested on: Streptococcus mutans; assay: Antibacterial activity against Streptococcus mutans isolate N43 after 18 to 24 hrs; type: functional; in short: as §5
[24] = tested on: Streptococcus mutans; assay: Antibacterial activity against Streptococcus mutans isolate N43 after 24 to 48 hrs; type: functional; in short: as §2
[25] = tested on: Streptococcus mutans; assay: Antibacterial activity against Streptococcus mutans ATCC 33402 in presence of 25% human saliva; type: functional
[26] = tested on: Staphylococcus aureus; assay: Antibacterial activity against Staphylococcus aureus ATCC 27660 after 18 to 24 hrs; type: functional; in short: as §5
[27] = tested on: Staphylococcus aureus; assay: Antibacterial activity against Staphylococcus aureus ATCC 27660 after 24 to 48 hrs; type: functional; in short: as §2
[28] = tested on: Porphyromonas gingivalis; assay: Antibacterial activity against Porphyromonas gingivalis ATCC 53978 after 18 to 24 hrs; type: functional
In short: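 P. gingivalis maintained in cooked meat medium with glucose, hemin and vitamin K at 37°C, anaerobic. MIC run in both cooked meat medium and TSB: 4.5 × 10⁵ CFU/ml with serial dilutions, 18 to 24 h, lowest concentration without visible turbidity. Triplicate.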

[29] = tested on: Streptococcus mutans; assay: Antibacterial activity against Streptococcus mutans ATCC 33402 biofilms assessed as bacterial dead cells at 50 ug/ml after 24 hrs by fluorescence confocal microscopy; type: functional, organism-based
In short: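 2-day sucrose biofilms treated 24 h with 0 or 50 μg/ml, washed three times with PBS, stained 15 min in the dark with LIVE/DEAD dye diluted 1:1,000, washed once. Imaged by confocal laser scanning microscopy at 488 and 543 nm, side and top views.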

[30] = tested on: Streptococcus mutans; assay: Antibacterial activity against Streptococcus mutans ATCC 33402 in presence of 50% human saliva; type: functional
[31] = tested on: Candida albicans; assay: Antifungal activity against Candida albicans ATCC 90028 after 24 hrs by broth microdilution assay; type: functional; conditions: ATCC 90028, 24 h; in short: as §3
[32] = tested on: Candida albicans; assay: Antifungal activity against Candida albicans M70 after 24 hrs by broth microdilution assay; type: functional; conditions: M70, 24 h; in short: as §3
[33] = tested on: Streptococcus mutans; assay: Antibacterial activity against Streptococcus mutans ATCC 33402 assessed as inhibition of biofilm formation at >1 ug/ml in presence of 1% sucrose by crystal violet staining; type: functional, organism-based
[34] = tested on: Aggregatibacter actinomycetemcomitans; assay: Antibacterial activity against Actinobacillus actinomycetemcommitans CU1000 after 18 to 24 hrs; type: functional; in short: as §5
[35] = tested on: Candida dubliniensis; assay: Antifungal activity against Candida dubliniensis NCPF3949 after 24 hrs by broth microdilution assay; type: functional; conditions: NCPF3949, 24 h; in short: as §3
[36] = tested on: Nucleic Acid; assay: Binding affinity to single stranded AT-rich oligonucleotide assessed as retardation of oligonucleotide movement by agarose gel electrophoresis; type: nucleic-acid assay
[37] = tested on: Porphyromonas gingivalis; assay: Antibacterial activity against Porphyromonas gingivalis ATCC 53978 after 24 to 48 hrs; type: functional
In short: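 P. gingivalis MBC, anaerobic, from MIC plates run in cooked meat medium and TSB: the MIC well and one dilution above and below plated; lowest concentration with no visible agar growth after 24 to 48 h.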

[38] = tested on: RAW264.7; assay: Inhibition of Pseudomonas aeruginosa LPS-induced TNFalpha production in mouse RAW264.7 cells at 7 nM after 6 hrs by ELISA; type: functional, cell-based; in short: as §4

CN(C)[C@@H]1C(O)=C(C(N)=O)C(=O)[C@@]2(O)C(O)=C3C(=O)c4c(O)cccc4[C@@](C)(O)[C@H]3C[C@@H]12
active: Activity [1]

NCCc1cc(Br)cc(C#Cc2cccc(C#Cc3cc(Br)cc(CCN)c3)c2)c1
1.25 µg/mL: MBC [3] | MBC [12] | MBC [24]
1 µg/mL: MIC [5] | MFC [10] | MIC [11] | MIC [14] | MIC [16] | MIC [18] | MIC [25] | MIC [31] | MFC [32] | MIC [35]
0.5 µg/mL: MIC [10] | MIC [15] | MIC [19] | MIC [23] | MIC [30] | MIC [32]
0.4 µg/mL: MIC [34]
2.5 µg/mL: MIC [28] | MBC [37]
active: Activity [6] | Activity [7] | Activity [8] | Activity [13] | Activity [20] | Activity [21] | Activity [29] | Activity [33] | Activity [36]
3: Activity [2]
0.8 µg/mL: MIC [22] | MBC [27]
1.5 µg/mL: MBC [4] | MBC [9]
2 µg/mL: MFC [5] | MFC [11] | MFC [14] | MFC [16] | MFC [31] | MFC [35]
>2: Activity [17]
0.25 µg/mL: MIC [26]

POLYMYXIN B
active: Activity [38]
